Experimental data as given in ChEMBL document CHEMBL2086311, “UDP made a highly promising stable, potent, and selective P2Y6-receptor agonist upon introduction of a boranophosphate moiety” (Bioorg Med Chem, 2012).
Activity calls are given as the source filed them. The calls are words filed in the database; no cut-off is given here.

Assays:
P2Y purinoceptor 4 [1] = target: T1, P2Y purinoceptor 4 (Homo sapiens, UniProt P51582); assay: Agonist activity at human GFP-tagged P2Y4 receptor expressed in human 1321N1 cells assessed as intracellular calcium mobilization up to 100 uM by fura2/AM-based fluorescence spectrophotometry; assay type: functional, cell-based
T1 sequence (P51582 whole entry, the tested form may be a part): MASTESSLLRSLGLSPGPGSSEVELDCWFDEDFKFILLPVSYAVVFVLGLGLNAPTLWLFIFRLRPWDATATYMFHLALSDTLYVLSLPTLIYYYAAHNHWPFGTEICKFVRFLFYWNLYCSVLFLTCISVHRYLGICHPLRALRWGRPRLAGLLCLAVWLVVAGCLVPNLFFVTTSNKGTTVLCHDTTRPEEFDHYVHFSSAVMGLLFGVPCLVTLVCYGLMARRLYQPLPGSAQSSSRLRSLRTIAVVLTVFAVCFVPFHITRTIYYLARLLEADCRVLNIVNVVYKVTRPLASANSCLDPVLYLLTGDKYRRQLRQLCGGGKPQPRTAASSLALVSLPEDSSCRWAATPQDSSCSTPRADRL
Procedure, shortened: (§1)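 Human P2Y2, P2Y4 or P2Y6 receptors with GFP fusion, stably expressed in 1321N1 astrocytoma cells (no endogenous P2X/P2Y), selected with 0.5 mg/mL G418. Cells on coverslips at ~80% density were loaded with 2 µM fura 2/AM plus 0.02% pluronic acid in Na-HBS pH 7.4 for 30 min at 37 °C. Nucleotide was superfused at 37 °C, usually 10^-8 to ≥10^-5 M, sometimes to 10^-4 M. Read-out was 340/380 nm excitation ratio at 510 nm emission. Values are mean maximal amplitude ± SE.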

P2Y purinoceptor 6 [2] = target: T2, P2Y purinoceptor 6 (Homo sapiens, UniProt Q15077); assay: Agonist activity at human GFP-tagged P2Y6 receptor expressed in human 1321N1 cells assessed as intracellular calcium mobilization by fura2/AM-based fluorescence spectrophotometry; assay type: functional, cell-based; procedure, shortened: as §1
T2 sequence (Q15077 whole entry): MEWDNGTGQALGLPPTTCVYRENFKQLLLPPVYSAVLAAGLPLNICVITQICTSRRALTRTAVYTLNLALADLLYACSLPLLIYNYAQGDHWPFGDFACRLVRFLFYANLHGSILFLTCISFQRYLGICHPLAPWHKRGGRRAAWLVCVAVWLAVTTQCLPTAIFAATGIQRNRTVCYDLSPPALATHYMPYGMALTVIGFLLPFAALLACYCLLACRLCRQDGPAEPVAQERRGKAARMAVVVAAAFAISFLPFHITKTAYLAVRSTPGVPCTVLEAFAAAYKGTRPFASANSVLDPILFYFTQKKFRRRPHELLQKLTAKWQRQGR

[3] = target: P2Y purinoceptor 2 (Homo sapiens) (UniProt P41231); assay: Agonist activity at human GFP-tagged P2Y2 receptor expressed in human 1321N1 cells assessed as intracellular calcium mobilization up to 100 uM by fura2/AM-based fluorescence spectrophotometry; assay type: functional, cell-based; procedure, shortened: as §1
Chain of P2Y purinoceptor 2 (Homo sapiens) (P41231 whole entry): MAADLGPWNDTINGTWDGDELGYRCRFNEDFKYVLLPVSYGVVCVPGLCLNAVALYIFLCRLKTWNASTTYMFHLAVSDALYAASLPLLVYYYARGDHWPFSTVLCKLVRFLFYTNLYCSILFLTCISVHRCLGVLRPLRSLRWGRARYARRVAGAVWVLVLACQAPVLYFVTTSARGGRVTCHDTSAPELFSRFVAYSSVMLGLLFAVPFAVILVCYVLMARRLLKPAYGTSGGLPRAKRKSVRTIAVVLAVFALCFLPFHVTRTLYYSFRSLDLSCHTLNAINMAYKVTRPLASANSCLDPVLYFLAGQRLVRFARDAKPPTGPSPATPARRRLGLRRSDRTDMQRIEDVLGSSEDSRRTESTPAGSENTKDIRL

[4] = Half life in KCl/HCl buffer by 31P-NMR analysis at pH 1.4; assay type: physicochemical
Procedure, shortened: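 Sodium salt dissolved in KCl/HCl buffer pH 1.4 containing D2O, held at 37 °C. 31P NMR spectra taken at 15 min, 1 h or 24 h intervals, about every 24 h in multi-day runs. Hydrolysis rate taken from change in integration of one starting-material phosphate signal over time, fit to a pseudo-first-order model.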

[5] = Half life in human serum by HPLC analysis; assay type: ADME, cell-free
Procedure, shortened: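 Compound (0.1 mg) incubated with human blood serum and RPMI-1640 medium at 37 °C for 0–24 h. Samples taken at 0.5–12 h intervals, heated to 80 °C for 30 min, treated with CM Sephadex and extracted with chloroform. Analysed by reverse-phase HPLC. Degradation from peak integration, corrected against a serum-free control given the same workup.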

P2Y purinoceptor 4 [6] = target: T1, P2Y purinoceptor 4; assay: Agonist activity at human GFP-tagged P2Y4 receptor expressed in human 1321N1 cells assessed as intracellular calcium mobilization by fura2/AM-based fluorescence spectrophotometry; assay type: functional, cell-based; procedure, shortened: as §1
[7] = target: T3, NPP3 (ectonucleotide pyrophosphatase/phosphodiesterase family member 3) (Homo sapiens, UniProt O14638); assay: Hydrolytic stability of the compound assessed as human NPP3-mediated hydrolysis after 3 hrs by HPLC analysis; assay type: ADME; conditions: human NPP3 enzyme, read-out: Activity
T3 sequence (O14638 whole entry): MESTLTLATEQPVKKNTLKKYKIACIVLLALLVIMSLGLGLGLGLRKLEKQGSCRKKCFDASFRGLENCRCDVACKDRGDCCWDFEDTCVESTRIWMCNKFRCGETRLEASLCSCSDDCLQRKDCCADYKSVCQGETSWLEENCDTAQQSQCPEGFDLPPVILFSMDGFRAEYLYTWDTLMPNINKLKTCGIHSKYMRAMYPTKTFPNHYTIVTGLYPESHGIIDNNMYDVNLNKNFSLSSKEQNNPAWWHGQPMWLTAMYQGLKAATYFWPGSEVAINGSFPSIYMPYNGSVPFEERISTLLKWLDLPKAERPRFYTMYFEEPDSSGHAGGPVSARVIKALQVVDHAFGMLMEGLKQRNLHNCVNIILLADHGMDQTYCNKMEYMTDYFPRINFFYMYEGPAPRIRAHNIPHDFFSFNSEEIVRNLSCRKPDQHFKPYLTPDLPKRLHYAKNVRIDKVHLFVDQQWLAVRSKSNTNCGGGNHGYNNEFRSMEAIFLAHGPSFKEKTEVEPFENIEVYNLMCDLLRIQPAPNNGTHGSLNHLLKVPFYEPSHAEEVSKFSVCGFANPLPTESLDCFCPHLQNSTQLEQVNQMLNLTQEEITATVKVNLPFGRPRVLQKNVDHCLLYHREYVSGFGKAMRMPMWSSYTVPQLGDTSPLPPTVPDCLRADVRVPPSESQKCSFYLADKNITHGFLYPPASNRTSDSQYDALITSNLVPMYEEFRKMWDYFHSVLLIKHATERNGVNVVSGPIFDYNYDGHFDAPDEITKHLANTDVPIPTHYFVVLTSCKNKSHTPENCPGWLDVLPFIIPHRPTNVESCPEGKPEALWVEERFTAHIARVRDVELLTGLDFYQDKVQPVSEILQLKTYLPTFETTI
Procedure, shortened: (§2)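 Human NPP1 (56.15 µg) or NPP3 (57.78 µg) extract was pre-incubated 3 min at 37 °C in 1 mM CaCl2, 200 mM NaCl, 10 mM KCl, 100 mM Tris pH 8.5. Reaction was started with 4 mM compound stock and stopped after 2 h (NPP1) or 3 h (NPP3) in ice-cold 1 M perchloric acid, then neutralized with KOH. HPLC measured the nucleoside monophosphate peak area minus a no-enzyme acid control. Mean ± S.D. of two experiments.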

Serum [8] = assay: Drug metabolism in human serum assessed as nucleoside 5'-monophosphate formation incubated up to 24 hrs by HPLC analysis; assay type: ADME, cell-free
Procedure, shortened: (§3)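 Samples held 0.1 mg compound with human blood serum (180 µL) and RPMI-1640 (540 µL) at 37 °C for 0–24 h. At each time point they were heated to 80 °C for 30 min, treated with CM Sephadex, centrifuged and chloroform-extracted. Analysis was reverse-phase HPLC on peak integrals. Degradation was taken relative to a no-serum control carried through the same workup, and half-lives came from the time course.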

Serum [9] = assay: Drug metabolism in human serum assessed as nucleoside formation incubated up to 24 hrs by HPLC analysis; assay type: ADME, cell-free; procedure, shortened: as §3
[10] = target: T4, Ectonucleotide pyrophosphatase/phosphodiesterase family member 1 (Homo sapiens, UniProt P22413); assay: Hydrolytic stability of the compound assessed as human NPP1-mediated hydrolysis measuring 5-OMe-UMP formation after 2 hrs by HPLC analysis; assay type: ADME; design: scale not given: the % may be the effect or the level left; procedure, shortened: as §2
T4 sequence (P22413 whole entry): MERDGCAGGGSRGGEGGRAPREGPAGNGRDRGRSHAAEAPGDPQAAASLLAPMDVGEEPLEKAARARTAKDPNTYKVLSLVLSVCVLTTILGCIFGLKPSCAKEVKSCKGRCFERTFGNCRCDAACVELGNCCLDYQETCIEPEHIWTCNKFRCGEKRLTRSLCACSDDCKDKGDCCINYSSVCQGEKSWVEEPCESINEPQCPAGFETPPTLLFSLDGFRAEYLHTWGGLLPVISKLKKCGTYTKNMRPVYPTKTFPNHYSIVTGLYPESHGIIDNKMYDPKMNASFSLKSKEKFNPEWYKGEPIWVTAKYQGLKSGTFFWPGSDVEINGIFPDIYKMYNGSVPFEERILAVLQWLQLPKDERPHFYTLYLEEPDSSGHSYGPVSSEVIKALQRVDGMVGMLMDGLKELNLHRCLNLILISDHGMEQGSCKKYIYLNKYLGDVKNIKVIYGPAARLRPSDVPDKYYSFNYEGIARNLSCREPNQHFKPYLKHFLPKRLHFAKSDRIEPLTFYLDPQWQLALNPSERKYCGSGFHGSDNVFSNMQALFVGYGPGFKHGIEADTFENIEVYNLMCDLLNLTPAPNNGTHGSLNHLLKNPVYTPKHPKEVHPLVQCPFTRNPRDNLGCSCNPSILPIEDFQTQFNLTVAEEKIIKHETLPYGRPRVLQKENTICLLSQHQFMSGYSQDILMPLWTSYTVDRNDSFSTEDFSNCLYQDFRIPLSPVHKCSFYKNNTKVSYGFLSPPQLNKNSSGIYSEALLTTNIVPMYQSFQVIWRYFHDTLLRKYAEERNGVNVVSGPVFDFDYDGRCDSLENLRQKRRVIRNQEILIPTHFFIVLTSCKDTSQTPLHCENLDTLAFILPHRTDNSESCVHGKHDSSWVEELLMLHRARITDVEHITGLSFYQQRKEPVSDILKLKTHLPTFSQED

P2Y purinoceptor 6 [11] = target: T2, P2Y purinoceptor 6; assay: Agonist activity at human P2Y6 receptor; assay type: functional
Procedure, shortened: (§4)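 Human P2Y6 receptor-GFP construct stably expressed in 1321N1 astrocytoma cells (no endogenous P2X/P2Y). Cells loaded with 2 µM fura-2/AM plus 0.02% pluronic acid in Na-HBS (pH 7.4), 30 min, 37 °C. Superfused at 37 °C with nucleotide, usually 10^-8 M to at least 10^-5 M. [Ca2+]i read as 340/380 nm excitation ratio, emission 510 nm. EC50 from concentration–response curves.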

[12] = target: T4, Ectonucleotide pyrophosphatase/phosphodiesterase family member 1; assay: Hydrolytic stability of the compound assessed as human NPP1-mediated hydrolysis measuring UMP formation after 2 hrs by HPLC analysis; assay type: ADME; design: scale not given: the % may be the effect or the level left; procedure, shortened: as §2
[13] = Agonist activity at P2Y6 receptor in New Zealand White rabbit osteoclasts assessed as intracellular calcium mobilization by fura2-based microfluorimetric technique; assay type: functional, cell-based; conditions: Oryctolagus cuniculus
P2Y purinoceptor 6 [14] = target: T2, P2Y purinoceptor 6; assay: Ratio of UDP EC50 to compound EC50 for human GFP-tagged P2Y6 receptor; procedure, shortened: as §4

| Structure (SMILES) | Activity (P2Y purinoceptor 4 [1]) | EC50 (P2Y purinoceptor 6 [2]) [nM] | Activity [3] | other results |
| --- | --- | --- | --- | --- |
| B[P@](=O)(OC[C@H]1O[C@@H](n2cc(OC)c(=O)[nH]c2=O)[C@H](O)[C@@H]1O)OP(=O)(O)O | inactive | 4300 | inactive | – |
| B[P@](=O)(OC[C@H]1O[C@@H](n2cc(OC)c(=O)[nH]c2=O)[C@H](O)[C@@H]1O)O[P@@](=O)(O)OP(=O)(O)O | – | 20100 | – | – |
| BP(=O)(OP(=O)(O)OC[C@H]1O[C@@H](n2cc(OC)c(=O)[nH]c2=O)[C@H](O)[C@@H]1O)OP(=O)(O)OC[C@H]1O[C@@H](n2cc(OC)c(=O)[nH]c2=O)[C@H](O)[C@@H]1O | inactive | 200 | inactive | – |
| B[P@@](=O)(OC[C@H]1O[C@@H](n2ccc(=O)[nH]c2=O)[C@H](O)[C@@H]1O)OP(=O)(O)O | – | – | – | half-life [4]: 16.8 h; half-life [5]: 17 h |
| O=c1ccn([C@@H]2O[C@H](COP(=O)(O)OP(=O)(O)OP(=O)(O)O)[C@@H](O)[C@H]2O)c(=O)[nH]1 [URIDINE TRIPHOSPHATE] | – | – | – | EC50 (P2Y purinoceptor 4 [6]): 900 nM |
| B[P@@](=O)(OC[C@H]1O[C@@H](n2cc(OC)c(=O)[nH]c2=O)[C@H](O)[C@@H]1O)OP(=O)(O)OP(=O)(O)O | inactive | 11200 | inactive | – |
| BP(=O)(OC[C@H]1O[C@@H](n2cc(OC)c(=O)[nH]c2=O)[C@H](O)[C@@H]1O)OP(=O)(O)O (some centres undefined) | – | – | – | half-life [4]: 16.9 h |
| COc1cn([C@@H]2O[C@H](COP(=O)(O)OP(=O)(O)O)[C@@H](O)[C@H]2O)c(=O)[nH]c1=O | – | – | – | metabolised at 3 h [7]: 36%; Drug metabolism (Serum [8]): Active; Drug metabolism (Serum [9]): Active; half-life [5]: 11.9 h; Activity [10]: 49% |
| O=c1ccn([C@@H]2O[C@H](COP(=O)(O)OP(=O)(O)O)[C@@H](O)[C@H]2O)c(=O)[nH]1 [URIDINE_DIPHOSPHATE] | – | 150 | – | EC50 (P2Y purinoceptor 6 [11]): 47 nM; half-life [4]: 288 h; Activity [12]: 50%; Drug metabolism (Serum [8]): Active; Drug metabolism (Serum [9]): Active; half-life [5]: 2.4 h; EC50 [13]: 500 nM |
| COc1cn([C@@H]2O[C@H](COP(=O)(O)OP(=O)(O)OP(=O)(O)OC[C@H]3O[C@@H](n4cc(OC)c(=O)[nH]c4=O)[C@H](O)[C@@H]3O)[C@@H](O)[C@H]2O)c(=O)[nH]c1=O | inactive | > 10000 | inactive | – |
| O=c1ccn([C@@H]2O[C@H](COP(=O)(O)OP(=O)(O)S)[C@@H](O)[C@H]2O)c(=O)[nH]1 (some centres undefined) | – | – | – | EC50 (P2Y purinoceptor 6 [11]): 28 nM |
| B[P@](=O)(OC[C@H]1O[C@@H](n2cc(OC)c(=O)[nH]c2=O)[C@H](O)[C@@H]1O)OP(=O)(O)OP(=O)(O)OC[C@H]1O[C@@H](n2cc(OC)c(=O)[nH]c2=O)[C@H](O)[C@@H]1O | inactive | 2200 | inactive | – |
| B[P@@](=O)(OC[C@H]1O[C@@H](n2cc(OC)c(=O)[nH]c2=O)[C@H](O)[C@@H]1O)OP(=O)(O)O | inactive | – | inactive | Ratio EC50 (P2Y purinoceptor 6 [14]): 19 |
| B[P@@](=O)(OC[C@H]1O[C@@H](n2cc(OC)c(=O)[nH]c2=O)[C@H](O)[C@@H]1O)OP(=O)(O)OP(=O)(O)OC[C@H]1O[C@@H](n2cc(OC)c(=O)[nH]c2=O)[C@H](O)[C@@H]1O | inactive | 60 | inactive | Ratio EC50 (P2Y purinoceptor 6 [14]): 2.5 |
| B[P@](=O)(OC[C@H]1O[C@@H](n2cc(OC)c(=O)[nH]c2=O)[C@H](O)[C@@H]1O)OP(=O)(O)OP(=O)(O)O | inactive | – | inactive | – |
| O=c1ccn([C@@H]2O[C@H](COP(=O)(O)OP(=O)(O)OP(=O)(O)OC[C@H]3O[C@@H](n4ccc(=O)[nH]c4=O)[C@@H]4OC(Cc5ccccc5)O[C@@H]43)[C@@H](O)[C@H]2O)c(=O)[nH]1 (some centres undefined) | – | – | – | EC50 [13]: 140 nM |
